# The full list was thinned out, with hits kept by preference.
# IDH1 R132H inh = IDH1 R132H (human) inhibition. hit rate 0.18% among 70,000. inhibition, % at 10 µM. AID 624101. IDH1 R132H reductase, diaphorase/resazurin fluorescence, 60 min. O75874; in the data active means inhibition above about 34%; inconclusive means no clear call, values can overlap the other calls; inactive means below about 11%;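 further: 0% = DMSO and 100% = no enzyme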
# Target sequence (O75874 whole entry R132H): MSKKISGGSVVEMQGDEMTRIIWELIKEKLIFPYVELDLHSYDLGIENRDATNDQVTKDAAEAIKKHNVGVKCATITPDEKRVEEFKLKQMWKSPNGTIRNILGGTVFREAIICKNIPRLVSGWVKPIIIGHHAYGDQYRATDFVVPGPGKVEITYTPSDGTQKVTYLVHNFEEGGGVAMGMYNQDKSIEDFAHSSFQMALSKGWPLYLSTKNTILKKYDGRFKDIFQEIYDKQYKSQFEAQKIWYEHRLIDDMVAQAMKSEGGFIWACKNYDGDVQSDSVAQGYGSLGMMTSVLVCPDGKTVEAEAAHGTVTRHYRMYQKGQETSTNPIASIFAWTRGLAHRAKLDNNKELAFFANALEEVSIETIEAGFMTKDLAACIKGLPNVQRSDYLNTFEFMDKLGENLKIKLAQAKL
# GASC1 inh = blocks human GASC-1 (KDM4C) demethylase activity; GST-KDM4C 2-372, H3K9me3 peptide, LANCE TR-FRET; inhibition, % at 12.5 µM; hit rate 0.15% among 96,000;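 active means mean replicate inhibition above about 25%, with at least 55% of replicates also reaching it, limit read from the data, passing the limit was not always enough; inconclusive means only one of those two conditions met; inactive means neither condition met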
#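 reagent = H3K9me3 peptide substrate, Fe(II), 2-oxoglutarate | system = GST-tagged GASC-1 (JMJD2C) catalytic fragment, aa 2-372 | amount = enzyme final amount 10 nM | read-out = Fall in 671/618 emission ratio as inhibition | medium = HEPES buffer, pH 7.5, plus ascorbate | schedule = 30 min reaction, 60 min detection, RT | measured by = LANCE TR-FRET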
# T cruzi growth-1 = T. cruzi proliferation inhibition. T. cruzi beta-gal in NIH3T3, GalScreen luminescence, 90 h. inhibition, % at 8.34 µM. hit rate 5.9% among 77,000;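 active means mean inhibition above about 93%, with at least 55% of replicates each passing it, limit read from the data, passing the limit was not always enough; inconclusive means only one of those two conditions holds; inactive means neither condition holds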
# T cruzi growth-2 = blocks T. cruzi growth in NIH3T3 host cells; shares compounds with T cruzi growth-1; T. cruzi beta-gal in NIH3T3, GalScreen luminescence, 90 h; inhibition, % at 8.35 µM; AID 651739; hit rate 72% among 5,600;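 active means mean replicate inhibition above about 95% and at least 55% of replicates individually reaching it, limit read from the data; inconclusive means only one of the two criteria is met; inactive means neither criterion is met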
# T cruzi growth-3 = inhibitors of T. cruzi proliferation | inhibition, % at 2.09 µM | shares compounds with T cruzi growth-1 | T. cruzi beta-gal in NIH3T3, GalScreen luminescence, 90 h | hit rate 21% among 5,600 | AID 651740;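 active means mean inhibition above about 95%, with at least 55% of replicates also reaching it, limit read from the data; inconclusive means meets just one of the two conditions; inactive means meets neither condition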;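 further: plate controls were neutral control median for no effect and positive control median for full effect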
# 3T3 cytotox = kills mouse NIH/3T3 fibroblasts; AID 651742; hit rate 14% among 5,600; NIH/3T3 viability, CellTiter-Glo ATP luminescence, 90 h; cytotoxicity (signal decrease), % at 8.35 µM; shares compounds with T cruzi growth-1;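 active means mean signal decrease across replicates above about 35% based on untreated-well scatter, with enough replicates individually passing, limit read from the data; inconclusive means no rule stated though some were filed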;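 further: 0% = median of neutral control wells and 100% = median of positive control wells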
# NIH3T3 tox 2 = NIH/3T3 (mouse) viability loss; shares compounds with T cruzi growth-1; NIH/3T3 viability, CellTiter-Glo ATP luminescence, 90 h; inhibition, % at 24.9 µM; hit rate 56% among 5,600; AID 651744;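 active means mean loss of cell viability signal at or above a set limit, and enough replicates individually reaching it; inconclusive means meets only the mean limit or only the replicate share; inactive means meets neither condition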;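 further: 0% = median of neutral control wells and 100% = median of positive control wells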
# The depositor's hits bear a star; ? = inconclusive; / = no result shown; + = active, no number; ! = a repeat was not active.
SMILES,IDH1 R132H inh,GASC1 inh,T cruzi growth-1,T cruzi growth-2,T cruzi growth-3,3T3 cytotox,NIH3T3 tox 2
O=C(Nc1ccccc1[N+](=O)[O-])C1(c2ccccc2)CCN(S(=O)(=O)c2ccccc2)CC1,0.9,/,/,/,/,/,/
O=C(C1CCOCC1)N1CC[C@@H]2[C@@H](CO)Nc3ccc(Br)cc3[C@@H]21,/,6.6,70.8,/,/,/,/
OC[C@H]1[C@H](c2ccc(C#CC3CC3)cc2)[C@@H]2CN(CCC(F)(F)F)CCCCN12,/,/,90.4,/,/,/,/
Clc1ccc(CSc2nnc(-c3cccs3)n2Cc2ccco2)c(Cl)c1,-0.6,/,/,/,/,/,/
C[C@@H]1CCCCO[C@H](CN(C)Cc2ccc3c(c2)OCO3)[C@@H](C)CN([C@H](C)CO)C(=O)c2cc(NC(=O)Nc3ccc(C(F)(F)F)cc3)ccc2O1,2.5,-0.7,?,93.6,112.6*,18.7,101.7*
O=C(CSc1nc(-c2ccccc2)cc(C(F)(F)F)n1)Nc1ccc2c(c1)CCC2,0.9,/,/,/,/,/,/
CCCC#Cc1ccc2c(c1)O[C@@H](CN(C)Cc1ccc3c(c1)OCO3)[C@H](C)CN([C@@H](C)CO)S2(=O)=O,-0.1,17.7,?,97.8*,107.8*,51.3*,103.7*
O=C(Nc1ccc(F)cc1)N1CCCCN2[C@H](CO)[C@@H](c3ccc(-c4ccccc4F)cc3)[C@H]2C1,/,/,103.7*,97.1*,?,57.5*,105.2*
C=CCNC(=O)[C@@H]1[C@H]2C(=O)O[C@H](c3ccccc3)[C@H](c3ccccc3)N2[C@H](c2ccc(OCCO)cc2)[C@@]12C(=O)N(C(=O)OCCOC)c1ccc(C#CCC(C(=O)OC)C(=O)OC)cc12,0.2,/,/,/,/,/,/
Cc1noc(C)c1NC(=O)Nc1ccc2c(c1)C(=O)N(C)[C@H]1CC[C@H](CC(=O)N[C@@H]3CCN(Cc4ccccc4)C3)O[C@@H]1CO2,/,-1.9,31.2,/,/,/,/
Cc1ccc(S(=O)(=O)Nc2ccc3c(c2)C(=O)N([C@@H](C)CO)C[C@H](C)[C@@H](CN(C)C(=O)NC2CCCCC2)OCCCC[C@@H](C)O3)cc1,1.6,1.8,48.8,/,/,/,/
Cc1cc(I)ccc1NC(=O)CN(c1cccc(C(F)(F)F)c1)S(C)(=O)=O,-0.1,/,/,/,/,/,/
CCc1cnc(N2[C@H](CO)[C@H](c3ccc(C4=CCCCC4)cc3)[C@@H]2C#N)s1,/,-2.3,103.5*,104.5*,101.7*,38.0*,40.0*
CNC[C@@H]1Oc2cc(C#Cc3ccccc3)ccc2S(=O)(=O)N([C@@H](C)CO)C[C@H]1C,-0.7,-2.4,/,/,/,/,/
N#C[C@H]1[C@H](c2ccc(C3=CCCC3)cc2)[C@H](CO)N1C(=O)C1CCC1,/,0.9,?,96.3*,23.8,-6.4,17.9
C/C=C/c1ccc2c(c1)O[C@@H](CN(C)Cc1ccccc1F)[C@H](C)CN([C@H](C)CO)S2(=O)=O,1.6,2.2,113.8*,97.8*,62.3,50.7*,102.5*
O=C(Nc1ccccc1)[C@@H]1[C@@H](CO)[C@@H]2Cn3c(cccc3=O)[C@H]1N2Cc1ccncc1,/,1.3,99.7*,?,12.6,-1.4,3.5
C[C@@H]1CCCCO[C@@H](CN(C)S(C)(=O)=O)[C@@H](C)CN([C@H](C)CO)C(=O)c2cc(N(C)C)ccc2O1,/,3.8,100.7*!,3.1,-21.5,-11.5,-11.4
C[C@@H]1CCCCO[C@@H](CN(C)Cc2ccc3c(c2)OCO3)[C@@H](C)CN([C@H](C)CO)C(=O)c2cc(NC(=O)c3ccncc3)ccc2O1,1.9,16.8,25.9,/,/,/,/
O=C(c1cccc(F)c1)N1CCCCN2[C@H](CO)[C@@H](c3ccc(-c4ccc(F)cc4)cc3)[C@H]2C1,/,/,80.2,/,/,/,/
C[C@H](CO)N1C[C@H](C)[C@H](CN(C)C(=O)c2ccncc2)Oc2cc(C3=CCCC3)ccc2S1(=O)=O,10.4,1.8,?,98.9*,61.7,8.7,21.2
CC(=O)N(C)C[C@H]1Oc2cc(-c3ccc(F)cc3)ccc2S(=O)(=O)N([C@@H](C)CO)C[C@H]1C,-2.5,-0.4,6.0,/,/,/,/
CC(C)NC(=O)N1[C@H](C#N)[C@H](c2ccc(C#CC3CCCC3)cc2)[C@H]1CO,/,-0.4,101.5*,102.9*,100.9*,-8.9,4.4
O=C(NCc1ccc2c(c1)OCO2)[C@@H]1[C@@H](CO)[C@@H]2Cn3c(cccc3=O)[C@H]1N2Cc1cccnc1,/,-0.8,-6.2,/,/,/,/
O=S(=O)(c1cccs1)N1CCCCN2[C@H](CO)[C@H](c3ccc(/C=C/c4ccccc4)cc3)[C@H]2C1,/,-0.9,48.3,/,/,/,/
SMILES,IDH1 R132H inh,GASC1 inh,T cruzi growth-1,T cruzi growth-2,T cruzi growth-3,3T3 cytotox,NIH3T3 tox 2
O=C(Nc1ccc(F)cc1)N1CCCCN2[C@H](CO)[C@@H](c3ccc(-c4cccc(F)c4)cc3)[C@H]2C1,/,-1.5,91.0,/,/,/,/
O=C(NC1CCC1)[C@@H]1[C@@H](CO)[C@@H]2Cn3c(ccc(-c4ccc(F)cc4)c3=O)[C@H]1N2Cc1cocn1,/,0.8,/,/,/,/,/
Cc1cccc(-c2ccc([C@@H]3[C@@H](CO)N4CCCCN(C(=O)c5ccc6c(c5)OCO6)C[C@H]34)cc2)c1,/,-1.3,106.4*,103.9*,35.2,26.3,103.4*
C[C@@H]1CN([C@H](C)CO)C(=O)c2cc(NS(C)(=O)=O)ccc2O[C@@H](C)CCCCO[C@@H]1CN(C)Cc1ccc(C(F)(F)F)cc1,-2.9,-0.7,67.3,/,/,/,/
COC(=O)c1cc(OC)c(OC)cc1NC(=O)COc1cc(C)c(Br)cc1C,-0.3,/,/,/,/,/,/
N#C[C@H]1[C@H](c2ccc(C3=CCCC3)cc2)[C@@H](CO)N1c1nc(-c2ccccc2)cs1,/,-4.7,57.8,/,/,/,/
C[C@@H]1CCCCO[C@H](CN(C)Cc2ccc3c(c2)OCO3)[C@H](C)CN([C@H](C)CO)C(=O)c2cc(NC(=O)Nc3ccc(C(F)(F)F)cc3)ccc2O1,/,-0.1,?,96.2*,116.5*,?,95.1*
O=C(C[C@H]1CC[C@@H](NC(=O)CC2CC2)[C@H](CO)O1)NCc1ccccc1,/,1.7,/,/,/,/,/
CC(C)C#Cc1ccc([C@@H]2[C@@H](CO)N3CCCCN(C(=O)NC(C)C)C[C@H]23)cc1,/,-0.2,91.6,/,/,/,/
COCC(=O)N1[C@H](CO)[C@@H](c2ccc(-c3cccc(OC)c3)cc2)C12CN(C(C)=O)C2,/,-0.5,/,/,/,/,/
COc1ccc(-c2ccc3c(c2)O[C@H](CN(C)C(=O)c2ccccc2F)[C@@H](C)CN([C@@H](C)CO)S3(=O)=O)cc1,-0.4,-0.1,106.3*,104.5*,67.7,12.3,54.0*
